Test results published in ChEMBL document CHEMBL3244368, “[3-(1,4-Cyclohexadienyl)-L-alanine,8-lysine]vasopressin: synthesis and some pharmacological properties” (J Med Chem, 1979).
Positions of bridges follow the written chain, without caps; N, C: chain ends. Residues, ends and D or L forms follow the SMILES beside them.

Columns and labels:
[1] = Stability of the compound in 0.2 M potassium phosphate buffer at pH 7.7 assessed as hydrolysis by measuring Gly level in presence of alpha-amylase preparation; assay type: ADME
[2] = Stability of the compound in 0.2 M potassium phosphate buffer at pH 7.7 assessed as hydrolysis by measuring Tyr level in presence of alpha-amylase preparation and aminopeptidase M; assay type: ADME
[3] = Stability of the compound in 0.2 M potassium phosphate buffer at pH 7.7 assessed as hydrolysis by measuring Leu/Lys level in presence of pronase and aminopeptidase M; assay type: ADME
Outline: (§1)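 Pronase digest in 0.2 M potassium phosphate, pH 7.7, substrate:enzyme 5:1, 37 °C, enzyme split over 18 h + 4 h. Digest acidified, clarified and lyophilized, then treated with aminopeptidase M (0.2 M potassium phosphate, pH 7.7, substrate:enzyme 1:1.5, 3 h, 37 °C). Amino acid analysis.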

[4] = Stability of the compound in 0.2 M potassium phosphate buffer at pH 7.7 assessed as hydrolysis by measuring Tyr level in presence of alpha-amylase preparation; assay type: ADME
[5] = Stability of the compound in 0.2 M potassium phosphate buffer at pH 7.7 assessed as hydrolysis by measuring Ile/Phe + DiHPe level in presence of alpha-amylase preparation and aminopeptidase M; assay type: ADME
[6] = Stability of the compound in 0.2 M potassium phosphate buffer at pH 7.7 assessed as hydrolysis by measuring Ile/Phe + DiHPe level in presence of alpha-amylase preparation; assay type: ADME
[7] = Stability of the compound in […] assessed as hydrolysis by measuring Leu/Lys level in presence of alpha-amylase preparation and cyclohexadiene; assay type: ADME; details: buffer
Outline: (§2)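 Aspergillus oryzae α-amylase preparation, 1 mg per 0.9 µmol peptide, in potassium phosphate buffer pH 7, with 1,4-cyclohexadiene (10 µL) and toluene, under N2, 37 °C, 17 h. Adjusted to pH 2.2 for amino acid analysis. Phe from a control of constituent amino acids plus enzyme subtracted to give Phe in residue 3.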

[8] = Stability of the compound in 0.2 M potassium phosphate buffer at pH 7.7 assessed as hydrolysis by measuring Asn/Gln level in presence of pronase and aminopeptidase M; assay type: ADME; outline: as §1
[9] = Stability of the compound in […] potassium phosphate buffer at […] assessed as hydrolysis by measuring Ile/Phe + DiHPe level in presence of alpha-amylase preparation and cyclohexadiene; assay type: ADME; outline: as §2
[10] = Stability of the compound in 0.2 M potassium phosphate buffer at pH 7.7 assessed as hydrolysis by measuring Asn/Gln level in presence of alpha-amylase preparation; assay type: ADME
[11] = Stability of the compound in 0.2 M potassium phosphate buffer at pH 7.7 assessed as hydrolysis by measuring Ile/Phe + DiHPe level in presence of papain and aminopeptidase M; assay type: ADME
Outline: (§3)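 Papain digest in 0.5 M ammonium acetate, pH 5.3, with 0.15% mercaptoethanol, substrate:enzyme 20:1, 6 h at 37 °C. Acidified, clarified and lyophilized, then aminopeptidase M digest in 0.2 M potassium phosphate, pH 7.7, substrate:enzyme 1:1.5, 3 h at 37 °C. Amino acid analysis.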

[12] = Stability of the compound in 0.2 M potassium phosphate buffer at pH 7.7 assessed as hydrolysis by measuring Tyr level in presence of papain and aminopeptidase M; assay type: ADME; outline: as §3
[13] = Stability of the compound in 0.2 M potassium phosphate buffer at pH 7.7 assessed as hydrolysis by measuring Gly level in presence of alpha-amylase preparation and aminopeptidase M; assay type: ADME
[14] = Stability of the compound in […] assessed as hydrolysis by measuring Asn/Gln level in presence of alpha-amylase preparation and cyclohexadiene; assay type: ADME; details: buffer; outline: as §2
[15] = Stability of the compound in 0.2 M potassium phosphate buffer at pH 7.7 assessed as hydrolysis by measuring Leu/Lys level in presence of alpha-amylase preparation; assay type: ADME
[16] = Stability of the compound in 0.2 M potassium phosphate buffer at pH 7.7 assessed as hydrolysis by measuring Leu/Lys level in presence of papain and aminopeptidase M; assay type: ADME; outline: as §3
[17] = Stability of the compound in 0.2 M potassium phosphate buffer at […] assessed as hydrolysis by measuring Gly level in presence of alpha-amylase preparation and cyclohexadiene; assay type: ADME; outline: as §2
[18] = Stability of the compound in 0.2 M potassium phosphate buffer at pH 7.7 assessed as hydrolysis by measuring Gly level in presence of pronase and aminopeptidase M; assay type: ADME; outline: as §1
[19] = Stability of the compound in 0.2 M potassium phosphate buffer at pH 7.7 assessed as hydrolysis by measuring Gly level in presence of papain and aminopeptidase M; assay type: ADME; outline: as §3
[20] = Stability of the compound in 0.2 M potassium phosphate buffer at pH 7.7 assessed as hydrolysis by measuring Gly level in presence of pronase; assay type: ADME
Outline: (§4)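 Pronase digest in 0.2 M potassium phosphate buffer, pH 7.7, substrate:enzyme 5:1. Half the enzyme added at start and half after 18 h at 37 °C, then incubated 4 h more. Released amino acids quantified by amino acid analysis.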

[21] = Stability of the compound in 0.2 M potassium phosphate buffer at pH 7.7 assessed as hydrolysis by measuring Leu/Lys level in presence of alpha-amylase preparation and aminopeptidase M; assay type: ADME
[22] = Stability of the compound in 0.2 M potassium phosphate buffer at pH 7.7 assessed as hydrolysis by measuring Asn/Gln level in presence of pronase; assay type: ADME; outline: as §4
[23] = Stability of the compound in 0.2 M potassium phosphate buffer at pH 7.7 assessed as hydrolysis by measuring Ile/Phe + DiHPe level in presence of pronase and aminopeptidase M; assay type: ADME; outline: as §1
[24] = Stability of the compound in 0.2 M potassium phosphate buffer at pH 7.7 assessed as hydrolysis by measuring Asn/Gln level in presence of papain and aminopeptidase M; assay type: ADME; outline: as §3
[25] = Stability of the compound in 0.2 M potassium phosphate buffer at pH 7.7 assessed as hydrolysis by measuring Leu/Lys level in presence of pronase; assay type: ADME; outline: as §4
[26] = Stability of the compound in 0.2 M potassium phosphate buffer at […] assessed as hydrolysis by measuring Tyr level in presence of alpha-amylase preparation and cyclohexadiene; assay type: ADME; outline: as §2
[27] = Stability of the compound in 0.2 M potassium phosphate buffer at pH 7.7 assessed as hydrolysis by measuring Asn/Gln level in presence of alpha-amylase preparation and aminopeptidase M; assay type: ADME
[28] = Stability of the compound in 0.2 M potassium phosphate buffer at pH 7.7 assessed as hydrolysis by measuring Ile/Phe + DiHPe level in presence of pronase; assay type: ADME; outline: as §4
[29] = Stability of the compound in phosphate buffer at pH 7.5 in presence of rat kidney homogenates; assay type: ADME, tissue-based; details: tissue homogenate
Outline: (§5)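 DiHPhe incubated with rat kidney or liver homogenate in phosphate buffer, pH 7.5, then checked for conversion to Phe.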

[30] = Stability of the compound in phosphate buffer at pH 7.5 in presence of rat liver homogenates; assay type: ADME, tissue-based; details: tissue homogenate; outline: as §5
[31] = Oxytocic activity in isolated rat uterus strips in Mg2+-free van Dyke-Hastings solution
Rattus norvegicus [32] = experiment: Antidiuretic activity in iv dosed water loaded rat; assay type: functional, Urine
Outline: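 Water-loaded rats under ethanol anesthesia, peptide given intravenously. Potency referenced to the USP Posterior Pituitary Reference Standard.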

Gallus gallus = species: Gallus gallus; experiment: Vasodepressor activity in chicken; assay type: functional
Rattus norvegicus [33] = species: Rattus norvegicus; experiment: Vasopressor activity in phenoxybenzamine-treated rat; assay type: functional
Outline: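 Phenoxybenzamine-treated rats under urethane anesthesia. Potency referenced to the USP Posterior Pituitary Reference Standard.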

[34] = Oxytocic activity in isolated rat uterus strips in Mg2+-free solution

## CC[C@H](C)[C@H](NC(=O)[C@H](Cc1ccc(O)cc1)NC(=O)[C@@H](N)CS(=O)(=O)O)C(=O)N[C@@H](CCC(N)=O)C(=O)N[C@@H](CC(N)=O)C(=O)N[C@@H](CS(=O)(=O)O)C(=O)N1CCC[C@H]1C(=O)N[C@@H](CC(C)C)C(=O)NCC(N)=O
[1]
  Drug degradation: 50 mol%
[2]
  Drug degradation: 35 mol%
[3]
  Drug degradation: 65 mol%
[4]
  Drug degradation: 26 mol%
[5]
  Drug degradation: 82 mol%
[6]
  Drug degradation: 75 mol%
[7]
  Drug degradation: 57 mol%
[8]
  Drug degradation: 124 mol%
[9]
  Drug degradation: 51 mol%
[10]
  Drug degradation: 72 mol%
[11]
  Drug degradation: 13 mol%
[12]
  Drug degradation: 30 mol%
[13]
  Drug degradation: 60 mol%
[14]
  Drug degradation: 86 mol%
[15]
  Drug degradation: 72 mol%
[16]
  Drug degradation: 14 mol%
[17]
  Drug degradation: 38 mol%
[18]
  Drug degradation: 54 mol%
[19]
  Drug degradation: 13 mol%
[20]
  Drug degradation: 44 mol%
[21]
  Drug degradation: 85 mol%
[22]
  Drug degradation: 86 mol%
[23]
  Drug degradation: 65 mol%
[24]
  Drug degradation: 14 mol%
[25]
  Drug degradation: 46 mol%
[26]
  Drug degradation: 23 mol%
[27]
  Drug degradation: 90 mol%
[28]
  Drug degradation: 38 mol%

## N[C@@H](CC1=CCC=CC1)C(=O)O
[29]
  Stability: Stable
[30]
  Stability: Stable

## CC[C@H](C)[C@@H]1NC(=O)[C@H](Cc2ccc(O)cc2)NC(=O)[C@@H](N)CSSC[C@@H](C(=O)N2CCC[C@H]2C(=O)N[C@@H](CCCCN)C(=O)NCC(N)=O)NC(=O)[C@H](CC(N)=O)NC(=O)[C@H](CCC(N)=O)NC1=O (H-CYIQNCPKG-NH2; disulfide 1-6)
[31]
  Activity: 78 U/mg
Rattus norvegicus [32]
  Activity: 24 U/mg
Gallus gallus
  Activity: 190 U/mg
Rattus norvegicus [33]
  Activity: 130 U/mg

## NCCCC[C@H](NC(=O)[C@@H]1CCCN1C(=O)[C@@H]1CSSC[C@H](N)C(=O)N[C@@H](Cc2ccc(O)cc2)C(=O)N[C@@H](CO)C(=O)N[C@@H](CCC(N)=O)C(=O)N[C@@H](CC(N)=O)C(=O)N1)C(=O)NCC(N)=O (H-CYSQNCPKG-NH2; disulfide 1-6)
[31]
  Activity: <0.01 U/mg
Rattus norvegicus [32]
  Activity: 0.08 U/mg
Gallus gallus
  Activity: <0.01 U/mg
Rattus norvegicus [33]
  Activity: <0.01 U/mg

## NCCCC[C@H](NC(=O)[C@@H]1CCCN1C(=O)[C@@H]1CSSC[C@H](N)C(=O)N[C@@H](Cc2ccc(O)cc2)C(=O)N[C@@H](Cc2ccc(O)cc2)C(=O)N[C@@H](CCC(N)=O)C(=O)N[C@@H](CC(N)=O)C(=O)N1)C(=O)NCC(N)=O (H-CYYQNCPKG-NH2; disulfide 1-6)
[34]
  Activity: <=0.01 U/mg
Rattus norvegicus [32]
  Activity: 0.18 U/mg
Gallus gallus
  Activity: 0.08 U/mg
Rattus norvegicus [33]
  Activity: 0.07 U/mg
